Experimental data collected from several papers.
Compare with care: the assays were run in different laboratories. Values after ≈ are worked out from the molar mass of the structure shown.
Organism: Pseudomonas aeruginosa
Observed: microbial growth

| SMILES | test | test system | conditions | measurement | value |
| --- | --- | --- | --- | --- | --- |
| Cc1ccc(C(=O)C#Cc2ccc(F)c(F)c2)cc1 | absorbance |  | 100 µM, 24 h | activity vs control | 96% |
| CC1CCC(C(C)C)C(OC(=O)C=Cc2ccc(O)c(O)c2)C1 (stereo not drawn) | broth dilution | ATCC27853 |  | MIC | 2 mg/L (≈ 6.28 µM) |
| COc1cc(C#CC(=O)c2cccc(C)c2)ccc1O | absorbance |  | 10 µM, 24 h | activity vs control | 98% |
| Cc1[nH]c(C(=O)Nc2ccc(C(=O)NCc3n[nH]c(=O)o3)cc2N2CCNCC2)c(Cl)c1Cl.Cl | broth dilution | ATCC27853 |  | MIC | > 32 mg/L |
| CC1(C)S[C@@H]2[C@H](NC(=O)[C@H](N)c3ccccc3)C(=O)N2[C@H]1C(=O)O | broth dilution | ATCC27853 |  | MIC | 8 mg/L (≈ 22.9 µM) |
| COc1cccc(C(=O)C#Cc2ccc(O)c(OC)c2)c1 | absorbance |  | 10 µM, 24 h | activity vs control | 87% |
| COc1cc(C=Nc2cccc(O)c2)ccc1O | disc diffusion |  | 2000 µg/mL, 24 h | inhibition zone | 14.5 mm |
| O=C(C=Cc1ccc(O)c(O)c1)OCc1ccccc1 | broth dilution | ATCC27853 |  | MIC | 8 mg/L (≈ 29.6 µM) |
| CC(C)(O/N=C(\C(=O)N[C@@H]1C(=O)N2C(C(=O)[O-])=C(C[n+]3ccccc3)CS[C@H]12)c1csc(N)n1)C(=O)O | broth dilution | ATCC27853 | 20 h | MIC | 1 mg/L (≈ 1.83 µM) |
| CC(C)(O/N=C(\C(=O)N[C@@H]1C(=O)N2C(C(=O)[O-])=C(C[n+]3ccccc3)CS[C@H]12)c1csc(N)n1)C(=O)O |  | PAO1 |  | MIC90 | 4 mg/L (≈ 7.32 µM) |
| Cc1[nH]c(C(=O)Nc2ccc(C(=O)NCC(=O)O)cc2N2CC[C@@H](NC(=O)OC(C)(C)C)C2)c(Cl)c1Cl | broth dilution | ATCC27853 |  | MIC | > 32 mg/L |
| COc1cc(C#CC(=O)c2ccccc2Cl)ccc1O | absorbance |  | 10 µM, 24 h | activity vs control | 98% |
| Cl.N[C@H]1CCN(c2cc(C(=O)NCC(=O)O)ccc2NC(=O)c2cc(Br)c(Br)[nH]2)C1 | broth dilution | ATCC27853 |  | MIC | > 32 mg/L |
| COc1cc(-c2[nH]nnc2C(=O)c2ccccc2)ccc1O | absorbance |  | 10 µM, 24 h | activity vs control | 95% |
| CC(C)(C)OC(=O)N[C@H]1CCN(c2cc(C(=O)NCC(=O)O)ccc2NC(=O)c2cc(Br)c(Br)[nH]2)C1 | broth dilution | ATCC27853 |  | MIC | > 32 mg/L |
| CC(C)(O/N=C(\C(=O)N[C@@H]1C(=O)N2C(C(=O)[O-])=C(C[n+]3ccccc3)CS[C@H]12)c1csc(N)n1)C(=O)O | disc diffusion |  | 2000 µg/mL, 24 h | inhibition zone | 9.5 mm |
| Cc1[nH]c(C(=O)Nc2ccc(C(=O)NCC(=O)O)cc2N2CCNCC2)c(Cl)c1Cl.Cl | broth dilution | ATCC27853 |  | MIC | > 32 mg/L |
| COc1cc(C=Nc2ccccc2Br)ccc1O | disc diffusion |  | 2000 µg/mL, 24 h | inhibition zone | 14.2 mm |
